Compounds with a hit are over-represented: about 7.1% of the library has one in this group of screens.
H69AR growth 86K: growth inhibitors of human H69AR lung tumor cells; H69AR lung tumor viability, ATP luminescence, 72 h; active compounds read low; actives 6% (n = 85,000); AID 598; viability, % at 10 µM;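 active = viability at or below 40%; inactive = viability above 40%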;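 note: multidrug resistant small cell line overexpressing MRP-1 efflux transporter; 100% = mean luminescence of untreated control wells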
bCat KO growth: beta-catenin-lacking colon tumor cell growth suppression | viability, % at 10 µM | actives 1.5% (n = 140,000) | AID 818 | HCT116 beta-catenin knockout viability, CellTiter-Glo, 60 h; active compounds read low;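 active = viability at or under a set limit, the compound median less 4 SD, cut at about 6% in these data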;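 note: 0% = Hyamine 1622 control at 20 µM and 100% = untreated cell control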
HUVEC inhibit: blocks proliferation of human endothelial cells; HUVEC proliferation, CellTiter-Glo luminescence, 72 h; active compounds read low; viability, % at 10 µM (by protocol); actives 1.1% (n = 86,000); AID 648;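 active = viability at or below 30%; inactive = viability above 30%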;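 note: 100% = median luminescence of DMSO-only cell control wells on each plate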
Cav3 T inh: inhibitors of human Cav3.2 T-type calcium channel. Cav3.2-expressing cells, Fluo-4 calcium fluorescence FDSS; active compounds read low. B-score at 10 µM. actives 4% (n = 100,000). O95180;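 active = single-dose well whose peak fluorescence ratio is a statistical outlier from its plate by either plate-standardised score or position-corrected B-score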
Lung fibro prol: blocks proliferation of human lung fibroblasts | LL 47 human lung fibroblast viability, ATP luminescence; active compounds read low | viability, % at 10 µM | actives 1.1% (n = 85,000);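 active = viability at or below 50% in the single dose screen; inactive = viability above 50%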;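 note: compound exposure lasted 72 h before the ATP readout; 100% = median luminescence of untreated cell-only wells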
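material = human LL 47 lung fibroblast cells | dosing = compounds added from tenfold dosing solution, 0.1% DMSO final | timing = overnight cell rest, 72 h compound treatment at 37 °C | measured by = CellTiter-Glo luminescence measuring cellular ATP | evaluation = % viability versus median cells-only luminescence | control set = cell-only wells, no compound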
HCT116 PTEN-null: growth suppressors of cells with PTEN tumor suppressor deletion; HCT116 PTEN-null viability, CellTiter-Glo, 60 h; active compounds read low; viability, % at 10 µM; actives 1.2% (n = 140,000);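 active = viability at or below a set limit, 4 SD under the median of all tested compounds, cut at about 3.7% in these data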;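 note: PTEN knockout HCT116 line with beta catenin targeted HCT116 as companion control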
Starred values were filed as active, the others as inactive; . = no result shown; ! = not active in a repeat.

SMILES	H69AR growth 86K	bCat KO growth	HUVEC inhibit	Cav3 T inh	Lung fibro prol	HCT116 PTEN-null
CCOC(=O)c1cnc(-n2nc(C)cc2C)nc1NC1CCCCC1	1.1*	1.9*	32	-3	.	2.1*
Cc1cccc(C)c1NC(=O)COc1cccc(/C=N/NC(=O)C(=O)NCc2ccccc2)c1	.	90	.	-0.55	.	90
C=CCN(CC=C)C(=S)NC(=O)c1ccc(-c2ccccc2)cc1	.	23	.	-4.4*	.	17
N#Cc1cnn(-c2nc(SCc3ccccc3)nc3sc4c(c23)CCCC4)c1N	96	75	82	-5*	88	68
C/C(=N/NC(=O)Cc1ccccc1)c1ccc(C)s1	.	103	.	.	.	110
COC(=O)C1=C(CCc2ccccc2)NC(=O)NC1c1ccc([N+](=O)[O-])cc1 (stereo not drawn)	.	.	.	-1.4	.	.
Cc1c(OC(=O)CNC(=O)OC(C)(C)C)ccc2c3c(c(=O)oc12)CCC3	82	108	86	0.21	102	106
Cc1nc2nc(C)c(CCC(=O)NC(C)c3ccc4c(c3)OCCO4)c(C)n2n1 (stereo not drawn)	97	96	103	-0.45	103	103
COc1ccc(-c2c[n+]3c4n2CCCCC4=C(c2ccc(Br)cc2)C3)cc1	.	7	.	.	.	7
CCOc1ccc2nc(NC3=NC(C)(C)C=C(C)N3)nc(C)c2c1	.	5.0*	.	-1.2	.	12
COC(=O)c1ccc(NC(=S)N2CCN(Cc3cccc(C)c3)CC2)cc1	.	99	.	-4.4*	.	101
CC1COc2c(N3CCN(C)CC3)c(F)cc3c(=O)c(C(=O)O)cn1c23 (stereo not drawn)	.	.	.	-2.1	.	.
Cc1oc2ccc(O)c(CN3CCOCC3)c2c1C(=O)c1ccc(Cl)cc1	.	55	.	-4.4*	.	48
CCOC(=O)c1cnc(-n2nc(C)cc2C)nc1N(CC)CC	36*	59	99	-3	87	84
Cc1cccc(OCC(=O)Nc2ccc(N3CCN(C(=O)c4ccccc4)CC3)cc2)c1	.	91	.	.	.	88
O=C(Nc1ccccc1)c1ccc(S(=O)(=O)N2CCCCC2)cc1	.	87	.	-0.027	.	96
Cc1ccc(-c2nc(C)sc2CC(=O)Nc2cccc(C)c2C)cc1	.	84	.	.	.	88
C#CC(=O)N(c1cccc(OC)c1)C(C(=O)NC1CCCC1)c1cccs1 (stereo not drawn)	.	0.5*	.	0.74	.	1.0*
CCOC(=O)c1cc(-c2ccccc2)n(CCC(=O)O)c1C	80	74	90	0.0048	104	81
O=C(NC1CCCCC1)C(c1cccnc1)N(C(=O)CCl)c1cccc(Cl)c1 (stereo not drawn)	.	3.9*	.	.	.	3.1*
N#Cc1c(NC(=O)c2cc(C3CC3)on2)sc2c1CCC2	33*	37	61	0.11	99	36
CCCN(CCC)C1=N/C(=C\c2ccco2)C(=O)N1c1ccccc1	.	82	.	-4.9*	.	83
O=C(CCN1CCc2ccccc2C1)c1ccc2c(c1)OCCO2	0.7*	64	87	2.3	80	80
O=C1c2ccccc2-c2onc3ccc(Oc4ccccc4)c1c23	2.1*	1.9*	4.4*	0.61	2.8*	1.5*
CCCOc1ccc(C(C)=O)cc1CSc1nc(O)cc(=O)[nH]1	86	92	84	1.4	104	95
SMILES	H69AR growth 86K	bCat KO growth	HUVEC inhibit	Cav3 T inh	Lung fibro prol	HCT116 PTEN-null
Cn1c(SCC(=O)N2CCCCC2)nc2c([nH]c3ccccc32)c1=O	43	19	81	3.2	87	55
CN1CCN(CCCN2c3ccccc3Sc3ccc(Cl)cc32)CC1	71	10	95	-5.1*!	94	13
Cc1cc2occ(CC(=O)OCC(=O)Nc3sc4c(c3C#N)CCC(C)C4)c2cc1C (stereo not drawn)	.	84	.	.	.	86
CCN1C(=O)/C(=C\c2cn(CCC#N)nc2-c2ccc(F)cc2)SC1=S	.	79	.	.	.	67
C=CCOc1nc2c(c(=O)n(C)c(=O)n2C)n1Cc1ccccc1Cl	38*	69	94	0.13	93	70
CN(C)CCC(=O)c1ccc(Cl)cc1	19*	93	89	0.045	91	108
O=C(CCSc1nnc2scc(-c3ccccc3)n12)Nc1nc(-c2ccccc2)ns1	109	95	71	-4.6*	98	96
Cc1cccc(Nc2nc(N)nc(CN3CCN(c4ccccc4)CC3)n2)c1	87	79	92	-3.7*	99	76
Cn1c(=O)[nH]c(=O)c2c1nc(Br)n2Cc1ccccc1Cl	27*	89	101	0.86	97	78
Cc1ccc(/C=c2/sc3nnc(-c4ccccc4Cl)n3c2=O)o1	88	100	102	-1.3	107	96
COc1ccc(NC(=O)c2c(NC(=O)CNCc3ccco3)sc3c2CCC3)cc1	71	72	94	-1.2	92	77
N#CCCCN1C(=O)C(O)(CC(=O)c2ccc3c(c2)OCCO3)c2ccccc21 (stereo not drawn)	92	78	94	0.68	103	100
CN(C1CCCCC1)S(=O)(=O)c1ccc2c(c1)c(=O)c(C(=O)N1CCc3ccccc3C1)cn2C	5.9*	82	93	-1.9	91	86
COC(=O)c1cn(NC(=O)/C=C/c2cc(OC)ccc2OC)c(=O)c2ccccc12	.	89	.	.	.	83
CC(C)n1cc(/C=C2/NC(=O)N(c3cccc(Cl)c3)C2=O)c2ccccc21	18*	29	57	0.42	80	27
CCCn1nc(C(=O)NC2CCCc3ccccc32)c2ccccc2c1=O (stereo not drawn)	.	64	.	.	.	62
Nc1nc(Nc2ccc(Cl)cc2)nc2ccccc12	21*	17	56	0.38	81	22
CCc1nc(SCc2ccc(F)cc2)[nH]c(=O)c1C#N	96	92	91	-7.7*	100	99
CCOc1ccccc1C(=O)N1CCN(C(c2ccccc2)c2ccccc2)CC1	.	72	.	-4.7*	.	69
CCOC(=O)Cc1csc(NC(=O)CSc2ncnc3c2cnn3-c2ccc(OC)cc2)n1	65	76	86	-1.6	98	76
CC1(C)Cc2c(cnn2-c2ccccc2)C(=O)/C1=N\NC(=O)c1ccncc1	86	.	97	0.54	95	.
O=C(Nc1cc(C(F)(F)F)ccc1N1CCOCC1)C1Cc2ccccc2CN1C(=O)c1ccco1 (stereo not drawn)	77	72	91	-8.8*	92	63
CCOc1ccc(CN2CCN(c3cc(C)nc4c5c(C)cc(C)nc5nn34)CC2)cc1	32*	92	87	-0.15	94	95
Cc1ccc(S(=O)(=O)/C(C#N)=C/c2c(N3CCN(C)CC3)nc3c(C)cccn3c2=O)cc1	90	94	74	0.63	95	96
Cn1cccc1/C=C1\CCC/C(=C\c2cccn2C)C1=O	83	64	100	-13*	104	67
CC(C)CN(C(=O)c1nn(C)c(=O)c2ccccc12)c1nc2ccccc2s1	84	69	110	-0.74	90	79
Cn1c(SCC(=O)N2CCCCCC2)nc2c([nH]c3ccccc32)c1=O	38*	85	81	0.58	67	92
CC(C)OC(=O)CSc1nnc(-c2ccccc2)n1N	103	93	104	0.21	97	105

Bioassay records deposited in PubChem BioAssay by several laboratories.
